Assay outcomes: PubChem, several laboratories
GASC-1 inh: inhibitors of GASC-1 histone demethylase, primary screen, biochemical, fluorescence, DELFIA europium. Lysine-specific demethylase 4C (Homo sapiens), Q9H3R0. GST-JMJD2C(1-420) H3K9me3 demethylation. inhibition, % at 2.35 µM. 330,000 compounds, 0.069% hits. AID 2099, 2009;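 active means more than half of a compound's replicate wells show inhibition beyond 50%, single wells judged on their own value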;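 further: signal counts dimethyl H3K9 product captured on neutravidin plate; 0% = median of DMSO wells and 100% = 0.3 times that DMSO median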
Target sequence (Q9H3R0 1-420 limits assumed): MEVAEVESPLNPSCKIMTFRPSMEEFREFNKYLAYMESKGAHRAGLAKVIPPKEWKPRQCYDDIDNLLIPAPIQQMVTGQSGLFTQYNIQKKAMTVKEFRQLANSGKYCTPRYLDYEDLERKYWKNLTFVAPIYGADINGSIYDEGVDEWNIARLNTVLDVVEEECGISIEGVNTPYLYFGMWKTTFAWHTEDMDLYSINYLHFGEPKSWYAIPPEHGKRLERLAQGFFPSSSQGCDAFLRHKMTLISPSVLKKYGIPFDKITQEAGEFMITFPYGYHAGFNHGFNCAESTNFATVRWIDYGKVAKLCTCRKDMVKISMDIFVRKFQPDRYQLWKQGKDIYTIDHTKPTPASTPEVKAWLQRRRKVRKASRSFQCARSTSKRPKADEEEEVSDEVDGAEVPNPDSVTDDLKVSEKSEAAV
DAX1 inh-1: DAX1 (NR0B1) inhibitors, primary screen, cell-based, HEK293, Gal4-DAX1, luciferase luminescence; 340,000 compounds, 0.99% hits; Nuclear receptor subfamily 0 group B member 1 (Homo sapiens), P51843; HEK293 Gal4-DAX1 luciferase reporter; inhibition, % at 6.75 µM;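 active means inhibition above the mean over all tested compounds plus 3 SD, cut at about 4.2% in these data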;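 further: 0% = DAX1-transfected cells with DMSO and 100% = empty-vector control cells with DMSO; inhibition shows as a rise in luminescence from relieved DAX1 repression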
NR2E3 ag-1: inhibitors of NR2E3-RetCOR corepressor binding, primary screen, NR2E3 agonist project, biochemical, TR-FRET, GST-NR2E3, biotin-RetCOR; inhibition of corepressor binding, % at 4.78 µM; 1536-well; 320,000 compounds, 0.12% hits; Photoreceptor-specific nuclear receptor (Homo sapiens), Q9Y5X4; AID 2300, 2010;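 active means percent inhibition above the cutoff of mean plus 3 SD of all tested compounds, set per screening campaign, cut at about 20% in these data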;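 further: 0% = DMSO wells and 100% = biotin wells as full block of FRET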
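Test system – NR2E3–RetCOR corepressor complex · Quantity – NR2E3 fusion 1.35 nM · Buffer or medium – Tris pH 7.5 · Incubation – Compound–protein incubation for 5 h at 4 °C · Technique – TR-FRET, Eu(K)-anti-GST donor, streptavidin-D2 acceptor, ex 340, em 617/671 nm · Evaluation – percent inhibition of 671/617 nm emission ratio versus biotin and DMSO controls · Plate – 1536-well format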
DAX1 inh-2: DAX1 (NR0B1) inhibitors on StAR promoter, primary screen, cell-based, luminescence, SF-1 (NR5A1), full-length DAX-1. 370,000 compounds, 1.1% hits. AID 652010, 2013. HEK293T StAR-luciferase reporter, SF-1/DAX-1 repression relief. inhibition, % at 6.8 µM;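 active means inhibition above the mean over all tested compounds plus 3 SD, cut at about 3.6% in these data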;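 further: 0% = DAX-1 cells with DMSO and 100% = cells lacking DAX-1 with DMSO; higher inhibition means more luminescence from relief of DAX-1 repression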
SMARCA2 activ: SMARCA2 (BRM) function activators, primary screen, cell-based, luminescence, high throughput | MG213 cells, MMTV-luciferase reporter, dexamethasone, overnight | activation, % at 9.1 µM | 370,000 compounds, 1% hits | AID 652017, 2013; in the data active means activation above about 7.8%;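 further: 0% = vehicle wells and 100% = reference activator wells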
NR2E3 ag-2: NR2E3 agonists in two-hybrid cells, primary screen, cell-based, luminescence, CHO-S, Gal4-NCOR/VP16-NR2E3. Photoreceptor-specific nuclear receptor (Homo sapiens), Q9Y5X4. luciferase. inhibition of corepressor binding, % at 3.98 µM. 360,000 compounds, 0.35% hits;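 active means inhibition above the mean of all tested compounds plus 3 SD, cut at about 70% in these data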;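 further: 0% = DMSO with NR2E3 transfected cells and 100% = cells lacking NR2E3 construct; higher means lower luciferase signal from less NR2E3 corepressor binding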
DAX1 inh confirm: DAX1 (NR0B1) inhibitors relieving SF-1 repression, confirmation, cell-based, luminescence, HEK293T, full-length DAX-1, SF-1 activated StAR promoter; shares compounds with DAX1 inh-2; HEK293T StAR-promoter luciferase reporter, SF-1/DAX-1 repression; inhibition, % at 6.8 µM; 2,400 compounds, 87% hits;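 active means inhibition above the average of every tested compound plus 3 SD, cut at about 3.8% in these data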;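 further: 0% = DAX-1 cells with DMSO and 100% = no DAX-1 control cells with DMSO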
SF1 mutant ctr: StAR reporter signal changes without DAX1, counter-screen for DAX1 inhibitor project, cell-based, luminescence, AF-2 mutant SF-1, transactivation | inhibition, % at 6.8 µM | 2,400 compounds, 78% hits | shares compounds with DAX1 inh-2 | HEK293 StAR-luciferase, SF-1 AF2 mutant | AID 652136, 2013;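 active means inhibition above the mean of all tested compounds plus 3 SD, cut at about 3% in these data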;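 further: 0% = DAX-1 transfected cells with DMSO and 100% = cells without DAX-1 with DMSO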
Numbers without * were called inactive. Only some compounds are listed: those with a hit (about 3.2% of all), similar ones and a draw of the others.

`S=C(NCc1ccc(Cl)cc1)Nc1ccccc1` gave GASC-1 inh 2, DAX1 inh-1 2, NR2E3 ag-1 2, DAX1 inh-2 0, SMARCA2 activ 1 and NR2E3 ag-2 -23.
For Cc1cc(C(=O)COC(=O)C2=COCCO2)c(C)n1-c1cccc(F)c1 the results were GASC-1 inh -44, DAX1 inh-1 1, NR2E3 ag-1 -1, DAX1 inh-2 9.3*, SMARCA2 activ 2, NR2E3 ag-2 -30, DAX1 inh confirm 13* and SF1 mutant ctr 4.0*.
`COC(=O)[C@]12C[C@H](CC(=O)NCc3cccc4ccccc34)C(=O)N(Cc3ccc(Cl)cc3Cl)C1=C[C@H](C(C)(C)C)O[C@@H]2C` gave DAX1 inh-2 -1 and SMARCA2 activ -5.
Screening COc1cc([C@@H]2c3cc4c(cc3[C@H](O)[C@H]3COC(=O)[C@H]23)OCO4)cc(OC)c1OC returned GASC-1 inh -12, DAX1 inh-1 0, NR2E3 ag-1 3, DAX1 inh-2 12*, SMARCA2 activ 1, NR2E3 ag-2 30, DAX1 inh confirm 15* and SF1 mutant ctr -5.
Screening O=C(O)c1cccnc1C(=O)N1CCc2c([nH]c3ccccc23)C1C(F)(F)F (stereo not given) returned GASC-1 inh 20, NR2E3 ag-1 -3, DAX1 inh-2 0, SMARCA2 activ -1 and NR2E3 ag-2 26.
S=c1[nH]nc(-c2cc(-c3ccccc3)n[nH]2)n1N=Cc1cccc(Oc2ccccc2)c1 was read as DAX1 inh-2 1 and SMARCA2 activ -1.
`COC(=O)C(Cc1c[nH]c2ccccc12)NC(=O)c1ccc2nc[nH]c2c1` (stereo not given) gave DAX1 inh-1 4.5*, DAX1 inh-2 8.7*, SMARCA2 activ 2, NR2E3 ag-2 -37, DAX1 inh confirm 13* and SF1 mutant ctr 6.0*.
Cc1cc(OC[C@@H](O)CN2CCC(C(O)(c3ccccc3)c3ccccc3)CC2)ccc1Br was read as DAX1 inh-2 -1 and SMARCA2 activ -7.
For C/C(=N\NC(=O)c1cccs1)c1c(O)cc(C)oc1=O the results were GASC-1 inh 2, DAX1 inh-1 4.7*, NR2E3 ag-1 1, DAX1 inh-2 6.9*, SMARCA2 activ 4, NR2E3 ag-2 -87, DAX1 inh confirm 1 and SF1 mutant ctr 2.
`N/C(CS(=O)(=O)c1ccccc1)=N\OC(=O)c1ccc(F)cc1` gave GASC-1 inh -10, DAX1 inh-1 2, NR2E3 ag-1 0, DAX1 inh-2 5.9*, SMARCA2 activ 3, NR2E3 ag-2 -27, DAX1 inh confirm 3.8* and SF1 mutant ctr 3.2*.
`CCO[C@@H]1OC(C(=O)O)=C[C@H](C2CCCCC2)[C@H]1CCCO` gave GASC-1 inh 0, DAX1 inh-1 2, NR2E3 ag-1 3, DAX1 inh-2 0, SMARCA2 activ 1 and NR2E3 ag-2 -23.
`O=S1(=O)c2ccc(N3CC[C@@H](O)C3)cc2O[C@@H]2CCN1C2` gave DAX1 inh-2 -1 and SMARCA2 activ -3.
